Test results reported in ChEMBL document CHEMBL1799964, “Synthesis of novel vitamin K2 analogues with modification at the ω-terminal position and their biological evaluation as potent steroid and xenobiotic receptor (SXR) agonists” (J Med Chem, 2011).

Key:
[1] = target: T1, Nuclear receptor subfamily 1 group I member 2 (Homo sapiens, UniProt O75469); assay: Binding affinity to human SXR transfected in human HepG2 cells coexpressing GAL4 assessed as transcriptional activation at 5 X 10^-6 M after 48 hrs by luciferase reporter gene assay; assay type: cell-based; conditions: hepg2, 48 h, 5 µM
T1 sequence (O75469 whole entry): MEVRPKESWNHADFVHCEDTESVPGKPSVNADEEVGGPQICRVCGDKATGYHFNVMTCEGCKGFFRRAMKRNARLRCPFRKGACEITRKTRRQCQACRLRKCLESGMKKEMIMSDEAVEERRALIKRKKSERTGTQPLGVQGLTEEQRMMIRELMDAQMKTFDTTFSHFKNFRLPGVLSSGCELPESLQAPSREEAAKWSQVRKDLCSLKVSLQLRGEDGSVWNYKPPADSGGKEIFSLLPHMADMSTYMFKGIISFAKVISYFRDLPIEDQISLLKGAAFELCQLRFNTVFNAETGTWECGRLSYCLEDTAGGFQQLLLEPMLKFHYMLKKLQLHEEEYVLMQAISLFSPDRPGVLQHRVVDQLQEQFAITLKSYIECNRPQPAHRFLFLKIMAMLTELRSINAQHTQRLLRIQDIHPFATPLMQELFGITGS
In short: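 HepG2 cells (2 x 10⁵/well) transfected by Lipofectamine with pM-SXR (0.1 μg), pGVP2-GAL2 luciferase reporter (1.0 μg) and pRL-CMV (0.05 μg). Mean ± SD of three independent experiments; Student's t test.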

[2] = target: T1, Nuclear receptor subfamily 1 group I member 2; assay: Agonist activity at human SXR transfected in human HepG2 cells coexpressing GAL4 assessed as activation of receptor-mediated CYP3A4 gene transcription at 1 X 10^-6 M after 48 hrs by luciferase reporter gene assay; conditions: hepg2, 48 h, 1 µM
[3] = tested on: Homo sapiens; assay: Drug level in osteoporotic patient at 45 […] administered daily; assay type: ADME, organism-based; conditions: in vivo, read-out: Drug uptake

Activity [1]	Activity [2]	concentration [3]	Structure (SMILES)
Active	Active		CC(C)=CCC/C(C)=C/CC/C(C)=C/CC1=C(C)C(=O)c2ccccc2C1=O
Not Active	Active		CC1=C(C/C=C(\C)CC/C=C(\C)CC/C=C(\C)CO)C(=O)c2ccccc2C1=O
Active			CC(C)=CCC/C(C)=C/CC1=C(C)C(=O)c2ccccc2C1=O [MENAQUINONE-2]
Active	Active	1000 nM	CC(C)=CCC/C(C)=C/CC/C(C)=C/CC/C(C)=C/CC1=C(C)C(=O)c2ccccc2C1=O [MENATETRENONE]

More lines, now with the values behind:

Structure (SMILES)	Activity [1]	Activity [2]	concentration [3]
CC1=C(C/C=C(\C)CC/C=C(\C)Cc2ccccc2)C(=O)c2ccccc2C1=O	Active	Active	
CC1=C(C/C=C(\C)CC/C=C(\C)CC/C=C(\C)Cc2ccccc2)C(=O)c2ccccc2C1=O	Active	Active	
CC(C)=CCC1=C(C)C(=O)c2ccccc2C1=O	Active	Active	
CC1=C(C/C=C(\C)CC/C=C(\C)CO)C(=O)c2ccccc2C1=O	Not Active	Active	
CC1=C(C/C=C(\C)CC/C=C(\C)CC/C=C(\C)CC/C=C(\C)CO)C(=O)c2ccccc2C1=O	Not Active	Active	
CO[C@H]1/C=C/O[C@@]2(C)Oc3c(C)c(O)c4c(O)c(c(/C=N/N5CCN(C)CC5)c(O)c4c3C2=O)NC(=O)/C(C)=C\C=C\[C@H](C)[C@H](O)[C@@H](C)[C@@H](O)[C@@H](C)[C@H](OC(C)=O)[C@@H]1C [RIFAMPIN]	Active		
